In brackets after ≈: the same amount, converted by molar mass.
What was measured:
Format in all cases: functional
Pseudomonas aeruginosa [1] = test: Antimicrobial activity against Pseudomonas aeruginosa RCMB 102002 at 5 mg/ml by agar diffusion technique; conditions: read-out: DIZ
How it was run: (§1)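 Agar well diffusion. Test compounds and reference standard drugs were diluted to 5.0, 2.5 and 1.0 mg/mL and applied to 0.6 cm wells. Inhibition zone beyond the control was scored as 0 (no inhibition), + (0.1–0.5 cm), ++ (0.6–1.0 cm) or +++ (1.0–1.5 cm).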

Bacillus subtilis [2] = test: Antimicrobial activity against Bacillus subtilis RCMB 101001 by twofold serial dilution method
How it was run: (§2)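 MIC was determined by further twofold serial dilution across twelve levels, from 1000 down to 0.49. Strains were the same bacterial, yeast and fungal RCMB isolates used in the diffusion screen.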

Staphylococcus aureus [3] = test: Antimicrobial activity against Staphylococcus aureus RCMB 106001 at 5 mg/ml by agar diffusion technique; conditions: read-out: DIZ; how it was run: as §1
Penicillium italicum [4] = test: Antimicrobial activity against Penicillium italicum RCMB 001018 at 1 mg/ml by agar diffusion technique; conditions: read-out: DIZ; how it was run: as §1
Escherichia coli [5] = test: Antimicrobial activity against Escherichia coli RCMB 103001 by twofold serial dilution method; how it was run: as §2
Pseudomonas aeruginosa [6] = test: Antimicrobial activity against Pseudomonas aeruginosa RCMB 102002 at 1 mg/ml by agar diffusion technique; conditions: read-out: DIZ; how it was run: as §1
[7] = system: Syncephalastrum racemosum; test: Antimicrobial activity against Syncephalastrum racemosum RCMB 016001 at 2.5 mg/ml by agar diffusion technique; conditions: read-out: DIZ; how it was run: as §1
Staphylococcus aureus [8] = test: Antimicrobial activity against Staphylococcus aureus RCMB 106001 at 1 mg/ml by agar diffusion technique; conditions: read-out: DIZ; how it was run: as §1
Pseudomonas aeruginosa [9] = test: Antimicrobial activity against Pseudomonas aeruginosa RCMB 102002 at 2.5 mg/ml by agar diffusion technique; conditions: read-out: DIZ; how it was run: as §1
Bacillus subtilis [10] = test: Antimicrobial activity against Bacillus subtilis RCMB 101001 at 2.5 mg/ml by agar diffusion technique; conditions: read-out: DIZ; how it was run: as §1
Aspergillus fumigatus [11] = test: Antimicrobial activity against Aspergillus fumigatus RCMB 002008 at 2.5 mg/ml by agar diffusion technique; conditions: read-out: DIZ; how it was run: as §1
Escherichia coli [12] = test: Antimicrobial activity against Escherichia coli RCMB 103001 at 2.5 mg/ml by agar diffusion technique; conditions: read-out: DIZ; how it was run: as §1
[13] = system: Syncephalastrum racemosum; test: Antimicrobial activity against Syncephalastrum racemosum RCMB 016001 by twofold serial dilution method; how it was run: as §2
Aspergillus fumigatus [14] = test: Antimicrobial activity against Aspergillus fumigatus RCMB 002008 at 1 mg/ml by agar diffusion technique; conditions: read-out: DIZ; how it was run: as §1
Candida albicans [15] = test: Antimicrobial activity against Candida albicans RCMB 005003 at 2.5 mg/ml by agar diffusion technique; conditions: read-out: DIZ; how it was run: as §1
Aspergillus fumigatus [16] = test: Antimicrobial activity against Aspergillus fumigatus RCMB 002008 by twofold serial dilution method; how it was run: as §2
Candida albicans [17] = test: Antimicrobial activity against Candida albicans RCMB 005003 at 5 mg/ml by agar diffusion technique; conditions: read-out: DIZ; how it was run: as §1
Candida albicans [18] = test: Antimicrobial activity against Candida albicans RCMB 005003 at 1 mg/ml by agar diffusion technique; conditions: read-out: DIZ; how it was run: as §1
Bacillus subtilis [19] = test: Antimicrobial activity against Bacillus subtilis RCMB 101001 at 1 mg/ml by agar diffusion technique; conditions: read-out: DIZ; how it was run: as §1
Escherichia coli [20] = test: Antimicrobial activity against Escherichia coli RCMB 103001 at 1 mg/ml by agar diffusion technique; conditions: read-out: DIZ; how it was run: as §1
Penicillium italicum [21] = test: Antimicrobial activity against Penicillium italicum RCMB 001018 by twofold serial dilution method; how it was run: as §2
Staphylococcus aureus [22] = test: Antimicrobial activity against Staphylococcus aureus RCMB 106001 at 2.5 mg/ml by agar diffusion technique; conditions: read-out: DIZ; how it was run: as §1
Penicillium italicum [23] = test: Antimicrobial activity against Penicillium italicum RCMB 001018 at 2.5 mg/ml by agar diffusion technique; conditions: read-out: DIZ; how it was run: as §1
[24] = system: Syncephalastrum racemosum; test: Antimicrobial activity against Syncephalastrum racemosum RCMB 016001 at 1 mg/ml by agar diffusion technique; conditions: read-out: DIZ; how it was run: as §1
Escherichia coli [25] = test: Antimicrobial activity against Escherichia coli RCMB 103001 at 5 mg/ml by agar diffusion technique; conditions: read-out: DIZ; how it was run: as §1
[26] = system: Syncephalastrum racemosum; test: Antimicrobial activity against Syncephalastrum racemosum RCMB 016001 at 5 mg/ml by agar diffusion technique; conditions: read-out: DIZ; how it was run: as §1
Aspergillus fumigatus [27] = test: Antimicrobial activity against Aspergillus fumigatus RCMB 002008 at 5 mg/ml by agar diffusion technique; conditions: read-out: DIZ; how it was run: as §1
Bacillus subtilis [28] = test: Antimicrobial activity against Bacillus subtilis RCMB 101001 at 5 mg/ml by agar diffusion technique; conditions: read-out: DIZ; how it was run: as §1
Penicillium italicum [29] = test: Antimicrobial activity against Penicillium italicum RCMB 001018 at 5 mg/ml by agar diffusion technique; conditions: read-out: DIZ; how it was run: as §1
Candida albicans [30] = test: Antimicrobial activity against Candida albicans RCMB 005003 by twofold serial dilution method; how it was run: as §2
Pseudomonas aeruginosa [31] = test: Antimicrobial activity against Pseudomonas aeruginosa RCMB 102002 by twofold serial dilution method; how it was run: as §2
Staphylococcus aureus [32] = test: Antimicrobial activity against Staphylococcus aureus RCMB 106001 by twofold serial dilution method; how it was run: as §2
[33] = Escherichia coli, RCMB 103001, read-out: MIC

OC(COc1ccccc1/C=N\n1c(-c2cccnc2)n[nH]c1=S)COc1ccccc1/C=N\n1c(-c2cccnc2)n[nH]c1=S
zone of inhibition at 5000 µg/mL (Pseudomonas aeruginosa [1]): 0 mm
MIC (Bacillus subtilis [2]): 250 mg/L (≈ 384 µM)
MIC (Bacillus subtilis [2]; Bacillus subtilis, RCMB 101001, read-out: MIC): 250 mg/L (≈ 384 µM)
zone of inhibition at 5000 µg/mL (Staphylococcus aureus [3]): 0 mm
zone of inhibition at 1000 µg/mL (Penicillium italicum [4]): 6 mm
MIC (Escherichia coli [5]): 250 mg/L (≈ 384 µM)
MIC (Escherichia coli [5]; [33]): 250 mg/L (≈ 384 µM)
zone of inhibition at 1000 µg/mL (Pseudomonas aeruginosa [6]): 0 mm
zone of inhibition at 2500 µg/mL [7]: 1 mm
zone of inhibition at 1000 µg/mL (Staphylococcus aureus [8]): 0 mm
zone of inhibition at 2500 µg/mL (Pseudomonas aeruginosa [9]): 0 mm
zone of inhibition at 2500 µg/mL (Bacillus subtilis [10]): 1 mm
zone of inhibition at 2500 µg/mL (Aspergillus fumigatus [11]): 0 mm
zone of inhibition at 2500 µg/mL (Escherichia coli [12]): 1 mm
MIC [13]: 250 mg/L (≈ 384 µM)
MIC ([13]; Syncephalastrum racemosum, RCMB 016001, read-out: MIC): 250 mg/L (≈ 384 µM)
zone of inhibition at 1000 µg/mL (Aspergillus fumigatus [14]): 0 mm
zone of inhibition at 2500 µg/mL (Candida albicans [15]): 0 mm
MIC (Aspergillus fumigatus [16]): 250 mg/L (≈ 384 µM)
MIC (Aspergillus fumigatus [16]; Aspergillus fumigatus, RCMB 002008, read-out: MIC): 250 mg/L (≈ 384 µM)
zone of inhibition at 5000 µg/mL (Candida albicans [17]): 0 mm
zone of inhibition at 1000 µg/mL (Candida albicans [18]): 0 mm
zone of inhibition at 1000 µg/mL (Bacillus subtilis [19]): 1 mm
zone of inhibition at 1000 µg/mL (Escherichia coli [20]): 0 mm
MIC (Penicillium italicum [21]): 250 mg/L (≈ 384 µM)
zone of inhibition at 2500 µg/mL (Staphylococcus aureus [22]): 0 mm
zone of inhibition at 2500 µg/mL (Penicillium italicum [23]): 6 mm
zone of inhibition at 1000 µg/mL [24]: 0 mm

OC1COc2ccccc2/C=N\n2c(nnc2-c2cccnc2)SCCCCSc2nnc(-c3cccnc3)n2/N=C\c2ccccc2OC1
zone of inhibition at 5000 µg/mL (Pseudomonas aeruginosa [1]): 0 mm
zone of inhibition at 5000 µg/mL (Escherichia coli [25]): 0 mm
zone of inhibition at 5000 µg/mL (Staphylococcus aureus [3]): 1 mm
zone of inhibition at 1000 µg/mL (Penicillium italicum [4]): 0 mm
zone of inhibition at 1000 µg/mL (Pseudomonas aeruginosa [6]): 0 mm
zone of inhibition at 2500 µg/mL [7]: 0 mm
zone of inhibition at 1000 µg/mL (Staphylococcus aureus [8]): 0 mm
zone of inhibition at 5000 µg/mL [26]: 0 mm
zone of inhibition at 2500 µg/mL (Pseudomonas aeruginosa [9]): 0 mm
zone of inhibition at 2500 µg/mL (Bacillus subtilis [10]): 1 mm
zone of inhibition at 2500 µg/mL (Aspergillus fumigatus [11]): 0 mm
zone of inhibition at 2500 µg/mL (Escherichia coli [12]): 0 mm
zone of inhibition at 1000 µg/mL (Aspergillus fumigatus [14]): 0 mm
zone of inhibition at 2500 µg/mL (Candida albicans [15]): 0 mm
zone of inhibition at 5000 µg/mL (Candida albicans [17]): 0 mm
zone of inhibition at 5000 µg/mL (Aspergillus fumigatus [27]): 0 mm
zone of inhibition at 1000 µg/mL (Candida albicans [18]): 0 mm
zone of inhibition at 1000 µg/mL (Bacillus subtilis [19]): 1 mm
zone of inhibition at 1000 µg/mL (Escherichia coli [20]): 0 mm
zone of inhibition at 5000 µg/mL (Bacillus subtilis [28]): 1 mm
zone of inhibition at 2500 µg/mL (Staphylococcus aureus [22]): 0 mm
zone of inhibition at 2500 µg/mL (Penicillium italicum [23]): 0 mm
zone of inhibition at 1000 µg/mL [24]: 0 mm
zone of inhibition at 5000 µg/mL (Penicillium italicum [29]): 0 mm

C1=N\n2c(nnc2-c2cccnc2)SCCCCSc2nnc(-c3cccnc3)n2/N=C\c2ccccc2OCCCCOc2ccccc2/1
MIC (Candida albicans [30]): 250 mg/L (≈ 356 µM)
MIC (Candida albicans [30]; Candida albicans, RCMB 005003, read-out: MIC): 250 mg/L (≈ 356 µM)
zone of inhibition at 1000 µg/mL (Penicillium italicum [4]): 0 mm
MIC (Escherichia coli [5]; [33]): 250 mg/L (≈ 356 µM)
zone of inhibition at 1000 µg/mL (Pseudomonas aeruginosa [6]): 0 mm
zone of inhibition at 2500 µg/mL [7]: 0 mm
MIC (Pseudomonas aeruginosa [31]): 250 mg/L (≈ 356 µM)
MIC (Pseudomonas aeruginosa [31]; Pseudomonas aeruginosa, RCMB 102002, read-out: MIC): 250 mg/L (≈ 356 µM)
zone of inhibition at 1000 µg/mL (Staphylococcus aureus [8]): 1 mm
zone of inhibition at 5000 µg/mL [26]: 0 mm
zone of inhibition at 2500 µg/mL (Pseudomonas aeruginosa [9]): 0 mm
zone of inhibition at 2500 µg/mL (Bacillus subtilis [10]): 0 mm
zone of inhibition at 2500 µg/mL (Aspergillus fumigatus [11]): 0 mm
MIC (Staphylococcus aureus [32]): 250 mg/L (≈ 356 µM)
MIC (Staphylococcus aureus [32]; Staphylococcus aureus, RCMB 106001, read-out: MIC): 250 mg/L (≈ 356 µM)
zone of inhibition at 2500 µg/mL (Escherichia coli [12]): 1 mm
zone of inhibition at 1000 µg/mL (Aspergillus fumigatus [14]): 0 mm
zone of inhibition at 2500 µg/mL (Candida albicans [15]): 1 mm
zone of inhibition at 5000 µg/mL (Aspergillus fumigatus [27]): 0 mm
zone of inhibition at 1000 µg/mL (Candida albicans [18]): 0 mm
zone of inhibition at 1000 µg/mL (Bacillus subtilis [19]): 0 mm
zone of inhibition at 1000 µg/mL (Escherichia coli [20]): 1 mm
zone of inhibition at 5000 µg/mL (Bacillus subtilis [28]): 0 mm
zone of inhibition at 2500 µg/mL (Staphylococcus aureus [22]): 1 mm
zone of inhibition at 2500 µg/mL (Penicillium italicum [23]): 0 mm
zone of inhibition at 1000 µg/mL [24]: 0 mm

Reference: ChEMBL document CHEMBL1629465, “Efficient synthesis of novel 1,2,4-triazole fused acyclic and 21-28 membered macrocyclic and/or lariat macrocyclic oxaazathia crown compounds with potential antimicrobial activity” (2010)
